Assay results taken from PMC4814158 (MedChemComm, 2015).

Legend:
Type in all cases: in vitro ADME
[1] = tested on: Phase II conjugative enzymes; test: Phase II conjugation reactions; conditions: rat enzymes (printed: rat microsomes)
Outline: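 Three rat liver S9 incubations in pH 7.4 phosphate at 37 °C, each with test compound 100 μM and MgCl2 1 mM. Glucuronidation used 2 mg/mL S9 activated with alamethicin on ice 15 min, plus UDPGA 5 mM. Sulfation used 2 mg/mL S9 plus PAPS 0.2 mM. Glutathione conjugation used 10 mg/mL S9 plus glutathione 0.2 mM. Parent loss by LC-MS/MS over 120 min.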

[2] = tested on: glutathione-S-transferases (GSTs); test: Glutathione conjugation in rat liver S9; conditions: rat enzymes
Outline: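 Rat liver S9 (10 mg/mL) in 0.1 M potassium phosphate, pH 7.4, with test compound 100 μM and MgCl2 1 mM (final), preincubated 5 min at 37 °C. Reaction started with glutathione 0.2 mM final. Controls: acetaminophen as positive, no-glutathione as negative. Samples taken over 0–120 min, quenched in cold methanol with internal standard. Parent measured by HILIC LC-MS/MS; % intact at 120 min vs time zero, mean ± %CV.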

[3] = tested on: sulfotransferases (SULTs); test: Sulfoconjugation in rat liver S9 with PAPS; conditions: rat liver S9, 2 h
Outline: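 Sulfotransferase reaction in rat liver S9 (2 mg/mL), 0.1 M potassium phosphate pH 7.4, with 1 mM MgCl2 and test compound at 100 μM final. After 5 min preincubation at 37 °C, PAPS was added to 0.2 mM. Controls: 7-hydroxycoumarin as positive, PAPS-free as negative. Aliquots to 120 min stopped with ice-cold methanol plus internal standard. LC-MS/MS of parent; percent intact relative to time zero.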

[4] = tested on: uridine glucuronosyl transferases (UGTs); test: Glucuronide conjugation in rat liver S9 with UDPGA; conditions: rat liver S9 + UDP glucuronic acid, 2 h
[5] = tested on: uridine glucuronosyl transferases (UGTs); test: Glucuronide conjugation in human liver S9 with UDPGA; conditions: human liver S9 + UDP glucuronic acid, 2 h

| Compound | stability towards Phase II conjugative enzymes (in words) [1] | formation of glutathione conjugates (in words) [2] | also measured |
| --- | --- | --- | --- |
| CN[C@@H]1[C@H](O)[C@H](NC)[C@H]2O[C@]3(O)[C@H](O[C@@H]2[C@H]1O)O[C@H](C)C[C@H]3NC(=O)Cc1ccc(F)cn1 [Compound 1445] | complete stability |  |  |
| CN[C@@H]1[C@H](O)[C@H](NC)[C@H]2O[C@]3(O)[C@H](O[C@@H]2[C@H]1O)O[C@H](C)C[C@H]3NC(=O)Cc1cc(Cl)ccn1 [Compound 1544] |  | formed glutathione conjugates |  |
| CN[C@@H]1[C@H](O)[C@H](NC)[C@H]2O[C@]3(O)[C@H](O[C@@H]2[C@H]1O)O[C@H](C)C[C@H]3NC(=O)Cc1ccc(Cl)cn1 [Compound 1599] | complete stability |  |  |
| CN[C@@H]1[C@H](O)[C@H](NC)[C@H]2O[C@]3(O)[C@H](O[C@@H]2[C@H]1O)O[C@H](C)C[C@H]3NC(=O)Cc1cc(Cl)c(F)cn1 [Compound 1661] | complete stability |  |  |
| CN[C@@H]1[C@H](O)[C@H](NC)[C@H]2O[C@]3(O)[C@H](O[C@@H]2[C@H]1O)O[C@H](C)C[C@H]3NC(=O)Cc1cc(Cl)c(C)cn1 [Compound 1666] |  | formed glutathione conjugates | sulfoconjugation (in words) [3]: no metabolism |
| CN[C@@H]1[C@H](O)[C@H](NC)[C@H]2O[C@]3(O)[C@H](O[C@@H]2[C@H]1O)O[C@H](C)C[C@H]3NC(=O)Cc1ccc(O)cn1 [Compound 1810] | complete stability |  | % parent compound remaining intact [4]: above 93%; % parent compound remaining intact [5]: above 93% |
| CN[C@@H]1[C@H](O)[C@H](NC)[C@H]2O[C@]3(O)[C@H](O[C@@H]2[C@H]1O)O[C@H](C)C[C@H]3NC(=O)Cc1cc(Cl)c(OC)cn1 [Compound 1878] |  | formed glutathione conjugates |  |
